The text below walks through data of ChEMBL document CHEMBL1134104, “Novel alkylpolyamine analogues that possess both antitrypanosomal and antimicrosporidial activity” (Bioorg Med Chem Lett, 2001).

The term IC50 denotes the concentration that gives 50% inhibition. Read a low IC50 as greater potency. As usually defined, the inhibition is the share of the control response that was lost under treatment. A higher inhibition goes with strong suppression.

For assay [1], the system named is Trypanosoma brucei. Nature of the assay: In vitro growth inhibitory activity against Trypanosoma brucei strain K243 (As-10-3). The format is functional, organism-based.
For assay [2], the system named is Encephalitozoon cuniculi. Nature of the assay: In vitro growth inhibitory activity against Encephalitozoon cuniculi grown on RK-13 cells infected as a monolayer. It counts as functional, organism-based. The method in brief: (§1)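 RK-13 monolayers were infected with E. cuniculi, with 50–80% of control cells infected. Compound was added to duplicate wells for 7 days, and drug-containing medium was replaced on days 3 and 6. On day 8, cells were fixed overnight, Giemsa-stained and counted by inverted microscope at 400× in five confluent fields (240 cells/field). Percentage of infected cells was compared with untreated controls. Values came from three to five growth curves.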

Assay [3] has as its system Trypanosoma brucei. As to the kind of experiment: In vitro growth inhibitory activity against Trypanosoma brucei strain LAB110. The format is functional, organism-based.
In assay [4] the test system is Trypanosoma brucei. Nature of the assay: In vitro growth inhibitory activity against Trypanosoma brucei strain K269. It counts as functional, organism-based.
Assay [5] deals with Trypanosoma brucei. As to the kind of experiment: In vitro growth inhibitory activity against Trypanosoma brucei strain K243. It counts as functional, organism-based.
Assay [6] concerns Encephalitozoon cuniculi. As to the kind of experiment: In vitro growth inhibitory activity against Encephalitozoon cuniculi grown on RK-13 cells infected as a monolayer at concentration of 100 uM. The format is functional. The gist of the method:
as §1

Assay [7] concerns Encephalitozoon cuniculi. Nature of the assay: In vitro growth inhibitory activity against Encephalitozoon cuniculi grown on RK-13 cells infected as a monolayer at concentration of 50 uM. It counts as functional. The gist of the method: as §1
In assay [8] the test system is Encephalitozoon cuniculi. Nature of the assay: In vitro growth inhibitory activity against Encephalitozoon cuniculi grown on RK-13 cells infected as a monolayer at concentration of 250 uM. The format is functional. The gist of the method: as §1
Assay [9] relates to Encephalitozoon cuniculi. Nature of the assay: In vitro growth inhibitory activity against Encephalitozoon cuniculi grown on RK-13 cells infected as a monolayer at concentration of 500 uM. It counts as functional. The gist of the method:
as §1

On to `c1ccc(-c2ccccc2CNCCCNCCCCCCCNCCCNCc2ccccc2-c2ccccc2)cc1`, for which the IC50 amounted to 0.2 µM in the assay with Trypanosoma brucei [1]; 0.47 µM in the assay with Encephalitozoon cuniculi [2]; 0.24 µM in the assay with Trypanosoma brucei [3]; 0.75 µM with Trypanosoma brucei [4]; 0.19 µM in the assay on Trypanosoma brucei [5].
On to `c1ccc(CNCCCNCC2CCCC(CNCCCNCc3ccccc3)C2)cc1` (centres undefined), for which the IC50 in the assay with Trypanosoma brucei [1] came out at 56 µM; in the assay on Trypanosoma brucei [3], 4.05 µM; with Trypanosoma brucei [4] it was 5.1 µM; in the assay with Trypanosoma brucei [5], 4.15 µM. Moreover, the inhibition at 100 µM in the assay with Encephalitozoon cuniculi [6] turned out to be 86%.
As to `COc1ccccc1CNCCCNCCCCCCCNCCCNCc1ccccc1OC`, the IC50 worked out at 5.5 µM with Trypanosoma brucei [1], 22 µM with Trypanosoma brucei [3], 16.5 µM with Trypanosoma brucei [4] and 18.5 µM with Trypanosoma brucei [5]. The inhibition at 50 µM in the assay on Encephalitozoon cuniculi [7] was found to be 100%.
In the case of `N[C@@H]1C=C[C@@H](NCCCNCC2CCCC(CNCCCN[C@H]3C=C[C@H](N)C3)C2)C1` (some centres undefined), testing at 100 µM in the assay with Encephalitozoon cuniculi [6] gave an inhibition of 100%.
For `CCNCCCNC1C=CC(N)CCC1` (centres undefined), the IC50 was 36 µM in the assay with Encephalitozoon cuniculi [2], more than 100 µM in the assay on Trypanosoma brucei [3] and more than 100 µM with Trypanosoma brucei [5].
`C(CNCC1CCC1)CNCC1CCCC(CNCCCNCC2CCC2)C1` (centres undefined) had an inhibition at 250 µM in the assay on Encephalitozoon cuniculi [8] of 100%.
Take `N[C@H]1C=CC(NCCCNCC2CCCCCC2)CCC1` (some centres undefined): testing at 100 µM in the assay on Encephalitozoon cuniculi [6] gave an inhibition of 76%.
For the compound `C1CCCC(CNCCCNCC2CCCC(CNCCCNCC3CCCCCC3)C2)CC1` (centres undefined), the IC50 in the assay with Trypanosoma brucei [1] stood at 2.15 µM; in the assay on Trypanosoma brucei [3], 3.25 µM; with Trypanosoma brucei [4], 1.71 µM; in the assay on Trypanosoma brucei [5], 14 µM. The compound further gave an inhibition at 100 µM with Encephalitozoon cuniculi [6] of 100%.
As for `N[C@H]1C=CC(NCCCNCC2CC2)C1` (some centres undefined), the IC50 is 204 µM in the assay on Encephalitozoon cuniculi [2], more than 100 µM in the assay with Trypanosoma brucei [3] and more than 100 µM in the assay with Trypanosoma brucei [5].
With `CCNCCCNCCCCCCCNCCCNC[C@@H](C)CC`, the figures for the IC50 with Trypanosoma brucei [1], in the assay on Trypanosoma brucei [3] and in the assay on Trypanosoma brucei [5] were 0.79 µM, 0.31 µM and 0.38 µM, respectively.
In the assay with Encephalitozoon cuniculi [9], `CC[C@H](C)CNCCCNCCCCCCCNCCCN` came in with an inhibition at 500 µM of 87%.
As to `CCC(C)CNCCCNCCCCCCCNCCCNCC(C)CC` (centres undefined), the IC50 came out at 0.165 µM with Trypanosoma brucei [1], 0.031 µM in the assay on Trypanosoma brucei [3] and 0.04 µM in the assay with Trypanosoma brucei [5]. Besides, at 50 µM the inhibition in the assay with Encephalitozoon cuniculi [7] was 47%.
As to `C(CNCC1CC1)CNCC1CCCC(CNCCCNCC2CC2)C1` (centres undefined), the IC50 was more than 100 µM with Trypanosoma brucei [1], 73 µM in the assay on Trypanosoma brucei [3], more than 100 µM in the assay on Trypanosoma brucei [4] and 81.5 µM with Trypanosoma brucei [5]. The inhibition at 100 µM with Encephalitozoon cuniculi [6] turned out to be 100%.
On to `CCNCCCNCC1CCCC(N)CC1` (centres undefined), for which the IC50 in the assay with Encephalitozoon cuniculi [2] is 232 µM; in the assay on Trypanosoma brucei [3], more than 100 µM; with Trypanosoma brucei [5], more than 100 µM.
Consider `CCNCCCNCCCNCCCNCC` [BIS(ETHYL)NORSPERMINE], for which the IC50 in the assay on Trypanosoma brucei [1], in the assay with Trypanosoma brucei [3], with Trypanosoma brucei [4] and in the assay with Trypanosoma brucei [5] was more than 100 µM each time.
